Assay outcomes: PubChem, The Scripps Research Institute Molecular Screening Center
M4 PAM: CHRM4 positive allosteric modulation; CHO-K1 hM4/Gqi5, Fluo-8 calcium fluorescence, ACh EC20; 0% = ACh EC20, 100% = maximal ACh; 360,000 compounds, 0.4% hits; activation, % at 3 µM; P08173;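 active = activation above its plate's cutoff, the mean activation of sample wells plus 3 SD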
Target sequence (P08173 whole entry, looked up): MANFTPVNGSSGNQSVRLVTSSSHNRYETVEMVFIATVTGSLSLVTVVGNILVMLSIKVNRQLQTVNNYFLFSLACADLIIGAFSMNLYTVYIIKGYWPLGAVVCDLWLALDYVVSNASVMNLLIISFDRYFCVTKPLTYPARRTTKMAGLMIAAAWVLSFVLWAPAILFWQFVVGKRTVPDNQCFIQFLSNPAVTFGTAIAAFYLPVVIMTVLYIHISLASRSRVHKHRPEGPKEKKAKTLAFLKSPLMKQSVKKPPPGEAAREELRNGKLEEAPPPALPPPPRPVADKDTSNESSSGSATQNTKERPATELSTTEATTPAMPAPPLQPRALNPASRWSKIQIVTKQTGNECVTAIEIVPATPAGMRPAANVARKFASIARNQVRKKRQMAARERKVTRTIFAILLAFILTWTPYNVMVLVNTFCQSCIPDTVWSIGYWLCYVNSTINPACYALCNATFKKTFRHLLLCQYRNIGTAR
M5 antag: blocks acetylcholine activation of human M5 receptor; P08912; CHO-hM5 cells, Fluo-8 calcium fluorescence, ACh EC80; inhibition, % at 3 µM; 360,000 compounds, 0.59% hits;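 active = inhibition above a per-plate cutoff, the mean of that plate's test compounds plus 3 SD, cut at about 27% in these data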;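 also: 0% = acetylcholine EC80 with DMSO and 100% = DMSO without agonist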
M4 ag: CHRM4 agonism in calcium assay. activation, % at 3 µM. P08173. CHO-K1 hM4/Gqi5, Fluo-8 calcium fluorescence; vehicle 0%, full acetylcholine response 100%. 360,000 compounds, 0.14% hits;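 active = activation above the run mean over all test wells plus 3 SD, cut at about 32% in these data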;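 also: peak over basal fluorescence ratio per well then scaled between controls; 0% = DMSO wells and 100% = acetylcholine at EC100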
M5 ag: CHRM5 agonism in calcium assay | P08912 | 360,000 compounds, 0.19% hits | CHO-K1 hM5 cells, Fluo-8 calcium fluorescence; 0% DMSO wells, 100% maximal acetylcholine response | activation, % at 3 µM | AID 624037;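 active = activation above the run's mean over test compounds plus 3 SD, cut at about 23% in these data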;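 also: signal is peak over basal fluorescence ratio across the kinetic read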
M4 antag: blocks acetylcholine activation of human M4 receptor; CHO-hM4 cells, ACh EC80, Fluo-8 calcium fluorescence; inhibition, % at 3 µM; 360,000 compounds, 0.73% hits; AID 624125;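 active = inhibition above its plate's cutoff, the mean inhibition of sample wells plus 3 SD, cut at about 27% in these data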;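 also: 0% = acetylcholine EC80 with DMSO and 100% = DMSO without agonist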
CHRM5 PAM: positive allosteric modulators of human muscarinic M5 receptor; CHO-K1 hM5, Fluo-8 calcium, ACh EC20 PAM; 0% = ACh EC20, 100% = ACh EC100; activation, % at 3 µM; 360,000 compounds, 0.3% hits; AID 624038;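 active = activation above the run cutoff, the mean activation of all test compounds plus 3 SD, cut at about 18% in these data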
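Test system: CHO-K1 hM5 cells / Doses: single-point, 3 µM nominal / Times: Post-acetylcholine fluorescence recording 140 s / Technique: Fluo-8 calcium fluorescence / Measure: Max/basal fluorescence ratio as % of EC20–EC100 ACh window / Benchmarks: low control EC20 acetylcholine (0%), high control EC100 acetylcholine (100%) / Replicates: one well per compound, no replicates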
An asterisk follows results filed as active. Hits are enriched below; roughly 1.9% of the tested compounds scored in any of these assays.

SMILES | M4 PAM | M5 antag | M4 ag | M5 ag | M4 antag | CHRM5 PAM
Cn1nc(C(F)(F)F)c(/C=N/OC(=O)c2ccccc2Cl)c1SCc1ccccc1Cl | -33 | -4 | -1 | -7 | 67* | -16
COC(=O)c1c(C(=O)OC)c2c(-c3ccccc3)cc3cccc1n32 | -5 | 32* | 7 | 9 | 1 | -5
Cc1cc(Nc2nc3ccccc3[nH]c2=O)n(-c2ccccc2)n1 | -6 | -9 | 8 | -2 | -16 | 23*
Cc1nn(-c2ccccc2)c(C)c1C(=O)OCC(=O)N1c2ccccc2NC(=O)C1(C)C | -15 | 22 | 17 | 8 | 33* | -21
O=C(OCc1ccccc1)c1c(-c2ccccc2)oc2c1C(OCCO)CCC2 (stereo not given) | -2 | -3 | 0 | -2 | 0 | 7
Cc1cccc(OCc2nc(-c3ccc(-n4cccc4)cc3)no2)c1 | 18* | 1 | 1 | 1 | -28 | 3
CCOC(=O)c1c(-c2ccc(C)o2)csc1NC(=O)CN(C)CC(=O)Nc1ccc(C)cc1 | -21 | 15 | 6 | -3 | 31* | -6
CC(Oc1ccc(F)cc1)C(=O)Nc1ccc(S(=O)(=O)NC2=NCCCCC2)cc1 (stereo not given) | 2 | 15 | 17 | 17 | 1 | -7
N#CC1=C(N)Oc2cc(O)ccc2C1c1ccc(Br)s1 (stereo not given) | 0 | 9 | 14 | 29* | -10 | -21
CC(C)c1ccc(CC(=O)N2CCC2(C)C(=O)NS(=O)(=O)c2cccc(OC(F)F)c2)cc1 (stereo not given) | 4 | -6 | 1 | 1 | -14 | -3
CC(C)(C)c1ccccc1OCCN1CCCC1 | -32 | 11 | 1 | -6 | 32* | -13
Clc1ccc2nc(-c3ccccc3)c(CC3CCCCC3)n2c1 | -1 | -3 | -2 | 0 | -9 | 0
Cc1ccc2nc(CCCc3nc4ccc(C)cc4[nH]3)[nH]c2c1 | -3 | 8 | -1 | -8 | -6 | -1
CN(C)CCNc1nc(Oc2cccc(F)c2)c2sccc2n1 | -8 | 8 | 5 | -3 | -11 | -10
CCOC(=O)Cn1nc(C)n(-c2ccc(C(C)(C)C)cc2)c1=O | 9 | 6 | 0 | 1 | -3 | 21*
CCOC(=O)c1c(-c2ccc(C)o2)csc1NC(=O)CSc1nnc(C)s1 | -12 | 0 | 16 | 4 | 12 | -7
Cc1ccc(S(=O)(=O)N2[C@H](c3cccc(Cl)c3)CC(=O)[C@@H]3CN(S(=O)(=O)c4ccccc4C)[C@H](c4ccc(Cl)cc4)C[C@@H]32)cc1 | -2 | 4 | 0 | 2 | 8 | -4
O=C(NC1CCCCC1)N1CCC(c2nc(-c3ccc(S(=O)(=O)N4CCCC4)cc3)no2)CC1 | 21 | -8 | 2 | 4 | 2 | -1
O=c1cc2oc3cc(O)c(O)cc3c(-c3ccccc3O)c-2cc1O | -10 | 14 | 24 | 10 | 5 | -7
Cc1ccc2cc3cc(C(=O)NCCN4CCOCC4)oc3nc2c1 | 12 | -13 | 3 | 2 | -6 | 21*
Cc1sc(NC(=S)NC(=O)CCc2ccccc2)c(C(N)=O)c1C | 2 | 2 | 2 | 0 | 0 | 1
COc1ccc(C2C(C(=O)NCc3ccco3)CCC(=O)N2c2ccc(OC)cc2)cc1 (stereo not given) | 4 | 3 | 0 | -4 | -5 | 46*
Cc1ccc(C(=O)C2C(=O)c3ccccc3C2=O)cc1 | 6 | -2 | 1 | 1 | -10 | 5
CC(=O)C1CN(S(=O)(=O)c2ccc(C)cc2)C(c2ccccc2)CC1C (stereo not given) | -1 | 0 | 4 | -4 | 3 | 4
CCOc1ccccc1NC(=O)C(OC(=O)c1ccc(CC)cc1)c1ccccc1 (stereo not given) | 6 | 1 | 0 | -3 | -24 | -2
SMILES | M4 PAM | M5 antag | M4 ag | M5 ag | M4 antag | CHRM5 PAM
COc1cc(OC)cc(C2=Cc3ccccc3C(CC(=O)c3ccco3)N2c2ccc(-c3cncnc3)cc2)c1 (stereo not given) | 6 | 2 | 2 | 0 | -5 | 0
CCOc1ccc(S(=O)(=O)N(C)c2ccc(OCC(=O)Nc3nc(-c4cc(OC)ccc4OC)cs3)cc2)cc1 | 30* | 10 | 0 | 3 | -7 | 0
CC(O)c1nc2ccccc2n1C/C=C/c1ccccc1 (stereo not given) | 1 | -5 | 1 | 0 | 10 | 1
OC[C@H]1O[C@@H](c2nc(-c3ccc4[nH]ccc4c3)no2)[C@H](O)[C@@H](O)[C@H]1O | 16* | -2 | 1 | -1 | -4 | 3
COC(=O)C1=C(C)N(CCc2ccc(OC)c(OC)c2)C(=O)C1 | -6 | 21 | 4 | -3 | -15 | 28*
OCC1(Cc2ccccc2)CCCN(Cc2cn[nH]c2-c2ccccc2)C1 (stereo not given) | -11 | 32* | 15 | -2 | 3 | -17
Cn1cc(C(=O)c2cccc(Cl)c2Cl)cc1C(=O)O | 14 | -6 | -1 | -5 | -6 | 21*
O=C(O)c1ccccc1C(=O)NCc1ccc2c(c1)OCO2 | 3 | 7 | 0 | -5 | 8 | -1
O=C(Nc1ccn(C2CCC(CO)O2)c(=O)n1)c1ccccc1 (stereo not given) | 11 | 0 | 0 | 1 | 6 | -2
Cc1cccc(OC(=O)NCCOC(=O)N(O)c2ccc(Cl)cc2)c1 | 16 | 32* | 12 | 7 | 10 | -13
O=C1CCC(=O)N1N1C(=O)C2C3c4ccccc4C(c4ccccc43)C2C1=O (stereo not given) | 9 | -4 | 1 | 1 | 3 | 22*
CCNC(=S)NNC(=O)c1csc2c1CCCC2 | 20* | -2 | 2 | 1 | -6 | 5
CCCCNC(=O)NC1(C(F)(F)F)Oc2ccccc2O1 | 2 | -7 | 0 | -7 | -6 | 2
O=S(=O)(c1cc(Cl)ccc1Cl)N1CC2CCCN2c2ccc(C(F)(F)F)cc21 (stereo not given) | -24 | 3 | -1 | -5 | 45* | -10
CCc1ccc(CN2CCC(Oc3ccc(C(=O)N4CCCC4)cc3)CC2)cc1 | -16 | 15 | 1 | -9 | 36* | -9
Nc1[nH]n2c(=O)cc(-c3ccccc3)nc2c1N=Nc1ccc(S(N)(=O)=O)cc1 | 18 | 13 | 1 | 10 | -2 | 19*
O=C(CC[C@H]1O[C@@H](n2ccc(=O)[nH]c2=O)[C@H](O)[C@@H]1O)NCC(c1ccccc1)c1ccccc1 | 12 | 7 | 1 | -1 | 2 | 2
O[C@H]1C[C@H](c2ccc(Cl)cc2)N(CC2CCCCC2)C[C@@H]1n1cc(C2CC2)nn1 | -2 | 2 | -1 | 1 | -8 | 4
CC(=O)c1cccc(NC(=O)NCCc2ccc(Cl)cc2)c1 | 16* | 12 | 9 | 1 | 0 | -2
